21 molecules from ChEMBL document CHEMBL2040813, “4-Thiophenoxy-2-trichloromethyquinazolines display in vitro selective antiplasmodial activity against the human malaria parasite Plasmodium falciparum” (Bioorg Med Chem Lett, 2011) can be followed below.

As usually defined, the CC50 is the concentration giving 50% cytotoxicity. A high value points to better tolerance by the cells. Broadly, the IC50 is the midpoint of a concentration-inhibition curve. The low end stands for higher potency, the high end for lower potency.

Series [1] in a line: Selectivity index, ratio of CC50 for human HepG2 cells to IC50 for chloroquine, pyrimethamine, and proguanil-resistant Plasmodium falciparum K1. The format is functional. A digest of the protocol: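 SI = HepG2 CC50 / K1 IC50. The read-out was MTT for 2 h, formazan dissolved in DMSO, A570 with 630 nm reference. Viability is expressed as % of untreated control, CC50 taken from the dose-response curve. The IC50 is from the SYBR Green K1 assay.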

The nature of series [2]: Cytotoxicity against human HepG2 cells after 72 hrs by MTT assay. The format is cell-based. The procedure, abridged:
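Cells seeded in RPMI with 10% foetal bovine serum, L-glutamine, penicillin/streptomycin, 37 °C, 6% CO₂; after 24 h, compound dilutions added for 72 h. MTT (5 mg/mL in PBS) added 2 h at 37 °C, formazan dissolved in DMSO, absorbance 570 nm (reference 630 nm). Viability as percent of untreated cells; CC50 from dose–response curve; mean of three independent experiments.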
A general note: Tetrazolium dyes change colour on reduction, which living cells bring about.

For the next series, the system named is Plasmodium falciparum. Description: Antiplasmodial activity against chloroquine, pyrimethamine, and proguanil-resistant Plasmodium falciparum K1 infected in human A+ erythrocytes after 72 hrs by SYBR Green-I fluorescence-based method. The format is functional, organism-based. The conditions noted are these: K1, 72 h. A digest of the protocol:
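Ring-stage cultures (5% sorbitol synchronised), maintained in A+ human erythrocytes with RPMI/HEPES/NaHCO3/10% A+ serum under 5% O2, 5% CO2. Assay at 2% haematocrit, 1% parasitaemia, graded compound concentrations, 72 h at 37 °C in triplicate. IC50 by nonlinear regression, mean of three independent experiments.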

Another series concerns Toxoplasma gondii. Description: Antimicrobial activity against tachyzoites of Toxoplasma gondii expressing PRU-beta-Gal gene infected in HFF after 72 hrs by colorimetric microtiter assay. The format is functional, organism-based.

As for `ClC(Cl)(Cl)c1nc(Sc2ccccc2)c2ccccc2n1`, the “Ratio CC50/IC50” value in series [1] turned out to be 18.4. This molecule also yielded a CC50 at 72 h in series [2] of 35 µM. In the series with Plasmodium falciparum, half-maximal inhibition (IC50) required 1.9 µM.

`Clc1ccccc1Sc1nc(C(Cl)(Cl)Cl)nc2ccccc12`: in series [1], the “Ratio CC50/IC50” value came to 9.3. Also, in series [2], the CC50 at 72 h came to 26 µM. The same molecule yielded an IC50 in the series with Plasmodium falciparum of 2.8 µM.

With `Clc1cccc(Sc2nc(C(Cl)(Cl)Cl)nc3ccccc23)c1`, in series [1], the “Ratio CC50/IC50” value was found to be 7.3. Moreover, the cytotoxic concentration (CC50) at 72 h in series [2] was 16 µM. Further, the IC50 in the series with Plasmodium falciparum was 2.2 µM.

On to `Fc1ccccc1Sc1nc(C(Cl)(Cl)Cl)nc2ccccc12`, for which, in series [1], the “Ratio CC50/IC50” value is 12.2. In series [2], this molecule registered a CC50 at 72 h of 28 µM. Further, in the series with Plasmodium falciparum, the midpoint of inhibition, the IC50, lay at 2.3 µM.

As for `Fc1cccc(Sc2nc(C(Cl)(Cl)Cl)nc3ccccc23)c1`, in series [1], the “Ratio CC50/IC50” value is 8.2. In addition, it took 15.5 µM to reach half-maximal cytotoxicity in series [2] (CC50 at 72 h). The 50% inhibitory concentration (IC50) with Plasmodium falciparum is 1.9 µM.

Turning to `Fc1ccc(Sc2nc(C(Cl)(Cl)Cl)nc3ccccc23)cc1`, in series [1], the “Ratio CC50/IC50” value was >25. In series [2], the CC50 at 72 h was > 30 µM. For the same molecule, the IC50 in the series on Plasmodium falciparum came out at 1.2 µM.

Turning to `FC(F)(F)c1ccccc1Sc1nc(C(Cl)(Cl)Cl)nc2ccccc12`, the “Ratio CC50/IC50” value in series [1] stood at 11.2. In series [2], this molecule had a 50% cytotoxic concentration (CC50) at 72 h of 28 µM. The same molecule displayed a concentration for half-maximal inhibition (IC50) in the series on Plasmodium falciparum of 2.5 µM.

In the case of `FC(F)(F)c1cccc(Sc2nc(C(Cl)(Cl)Cl)nc3ccccc23)c1`, the “Ratio CC50/IC50” value in series [1] is 8. In series [2], this molecule showed a CC50 at 72 h of 17.5 µM. For the same molecule, the midpoint of inhibition in the series with Plasmodium falciparum, the IC50, lay at 2.2 µM.

In the case of `FC(F)(F)c1ccc(Sc2nc(C(Cl)(Cl)Cl)nc3ccccc23)cc1`, in series [1], the “Ratio CC50/IC50” value was 13. The same molecule yielded a CC50 at 72 h in series [2] of 13 µM. For the same molecule, the IC50 with Plasmodium falciparum was determined as 1 µM.

As to `Cc1ccccc1Sc1nc(C(Cl)(Cl)Cl)nc2ccccc12`, the “Ratio CC50/IC50” value in series [1] was found to be 7.4. The same molecule gave a half-maximal cytotoxic concentration (CC50) at 72 h in series [2] of 52 µM. The same molecule yielded a 50% inhibitory concentration (IC50) in the series on Plasmodium falciparum of 7 µM.

Take `Cc1cccc(Sc2nc(C(Cl)(Cl)Cl)nc3ccccc23)c1`: the “Ratio CC50/IC50” value in series [1] was 18.4. In series [2], the 50% cytotoxic concentration (CC50) at 72 h amounted to 35 µM. In the series with Plasmodium falciparum, this molecule gave a half-inhibitory concentration (IC50) of 1.9 µM.

Regarding `Cc1ccc(Sc2nc(C(Cl)(Cl)Cl)nc3ccccc23)cc1`, the “Ratio CC50/IC50” value in series [1] is >19. Moreover, the CC50 at 72 h in series [2] is > 30 µM. In addition, the IC50 in the series on Plasmodium falciparum was found to be 1.6 µM.

For `COc1ccccc1Sc1nc(C(Cl)(Cl)Cl)nc2ccccc12`, in series [1], the “Ratio CC50/IC50” value was 8.2. The CC50 at 72 h in series [2] turned out to be 32 µM. The half-maximal inhibitory concentration (IC50) in the series on Plasmodium falciparum worked out at 3.9 µM.

With `COc1cccc(Sc2nc(C(Cl)(Cl)Cl)nc3ccccc23)c1`, the “Ratio CC50/IC50” value in series [1] was found to be 6. The molecule further came in with a CC50 at 72 h in series [2] of 12 µM. In addition, half-maximal inhibition in the series with Plasmodium falciparum (IC50) was put at 2 µM.

Take `COc1ccc(Sc2nc(C(Cl)(Cl)Cl)nc3ccccc23)cc1`: in series [1], the “Ratio CC50/IC50” value is reported as >3.2. In addition, in series [2], the CC50 at 72 h was > 8 µM. The molecule also yielded a 50% inhibitory concentration (IC50) with Plasmodium falciparum of 2.5 µM.

As for `Clc1ccc(Sc2nc(C(Cl)(Cl)Cl)nc3ccccc23)c(Cl)c1`, the “Ratio CC50/IC50” value in series [1] is recorded as 12.1. The same molecule showed a 50% cytotoxic concentration (CC50) at 72 h in series [2] of 18.2 µM. Moreover, in the series with Plasmodium falciparum, the IC50 came out at 1.5 µM.

For `Clc1ccc(Sc2ncnc3ccccc23)cc1`, the “Ratio CC50/IC50” value in series [1] was 3.8. In series [2], this molecule had a CC50 at 72 h of 16.7 µM. In the series with Plasmodium falciparum, this molecule gave a 50% inhibitory concentration (IC50) of 4.4 µM.

Turning to `FC(F)(F)c1nc(Sc2ccc(Cl)cc2)c2ccccc2n1`, the CC50 at 72 h in series [2] was > 15 µM. The IC50 in the series with Plasmodium falciparum was > 15 µM.

For `Clc1nc(C(Cl)(Cl)Cl)nc2ccccc12`, in series [1], the “Ratio CC50/IC50” value is on record as >2.3. Further, the half-maximal cytotoxic concentration (CC50) at 72 h in series [2] was > 125 µM.

For `C[C@H]1c2cccc(O)c2C(=O)C2=C(O)[C@]3(O)C(=O)C(C(N)=O)=C(O)[C@@H](N(C)C)[C@@H]3[C@@H](O)[C@@H]21.O` [DOXYCYCLINE], the “Ratio CC50/IC50” value in series [1] is reported as 4. The concentration for half-maximal inhibition (IC50) in the series with Plasmodium falciparum was 5 µM.

Turning to `CCc1nc(N)nc(N)c1-c1ccc(Cl)cc1` [PYRIMETHAMINE], it took 0.8 µM to reach half-maximal inhibition in the series on Toxoplasma gondii (IC50).
